Screening data deposited in PubChem BioAssay by several laboratories.
Hits are enriched below; roughly 4.5% of the tested compounds scored in any of these assays.
APP 5'UTR act = APP 5'UTR luciferase reporter activation; hit rate 1% among 190,000; SH-SY5Y APP 5'UTR luciferase reporter, luminescence; zero percent = DMSO vehicle wells; activation, % at 2 µM; AID 1276;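 active = activation above a set limit, based on mean plus 3 SD of controls, cut at about 140% in these data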
AHR act = activators of human aryl hydrocarbon receptor; AHR-responsive luciferase reporter cells, luminescence; activation, % at 5 µM; hit rate 2.5% among 320,000; AID 2796; in the data active = activation above about 47%
NF-kB neuron act = raises NF-kB expression in human neuronal cells | fold change at 12.5 µM | hit rate 1.6% among 190,000 | AID 1239 | NF-kB reporter expression; hits give high values; in the data active = fold change above about 3.3
PERK inh = blocks human PERK kinase; hit rate 0.17% among 220,000; inhibition, % at 5.6 µM; CHO PERK-DD fusion, SEAP luminescence translation reporter;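 active = inhibition above the mean inhibition of all tested compounds plus 3 SD, set separately per screening campaign, cut at about 2.9% in these data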;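 note: PERK kinase domain activated by AP20187 dimerizer at 100 nM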
STAT1 activator = STAT1 signaling activation | activation (% of control), % at 5.5 µM | AID 932 | hit rate 2.6% among 200,000 | NIH 3T3 STAT1-luciferase reporter, IFN-gamma, luminescence; 100% = IFN-gamma alone, no compound;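 active = activation above the screen-wide mean activation plus 3 SD, cut at about 130% in these data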
Mdm2 ligase inh = blocks human Mdm2 ubiquitin ligase activity | hit rate 0.11% among 210,000 | signal enhancement, % at 5 µM | cell-based MDM2 ubiquitination luciferase reporter, 2 h; 0 = plate control, 100 = twice control, blank-subtracted | Q00987;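 active = signal enhancement of 30% or more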;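 note: luminescence tracks abundance of the self-degrading MDM2-luciferase fusion protein; higher signal means inhibition of MDM2 E3 ligase activity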
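test system = mammalian cells stably expressing self-ubiquitinating, self-degrading MDM2 E3–luciferase fusion | quantity = 2000 cells/well | incubation = cell settling 4 h, compound treatment 2 h, both 37 °C | signal = luminescence with SteadyLite reagent, 15 min at room temperature | evaluation = % enhancement relative to plate controls after blank subtraction | benchmarks = plate controls and plate blanks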
AHR act cf = human AHR activation, confirmation | shares compounds with AHR act | human cells, AHR-responsive luciferase reporter, luminescence | activation, % at 9 µM | hit rate 87% among 2,300 | AID 2845; in the data active = activation above about 49%;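 note: HepG2 hepatoma cells carrying a DRE-driven firefly luciferase reporter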
PXR act counter = activates human PXR in AHR activator counter-screen. shares compounds with AHR act. cell-based PXR reporter, luciferase luminescence. activation, % at 11.6 µM. hit rate 88% among 2,300. AID 434939; in the data active = activation above about 11%;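 note: human hepatoma DPX-2 cells expressing full-length human PXR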
Target sequence (O75469 whole entry, looked up): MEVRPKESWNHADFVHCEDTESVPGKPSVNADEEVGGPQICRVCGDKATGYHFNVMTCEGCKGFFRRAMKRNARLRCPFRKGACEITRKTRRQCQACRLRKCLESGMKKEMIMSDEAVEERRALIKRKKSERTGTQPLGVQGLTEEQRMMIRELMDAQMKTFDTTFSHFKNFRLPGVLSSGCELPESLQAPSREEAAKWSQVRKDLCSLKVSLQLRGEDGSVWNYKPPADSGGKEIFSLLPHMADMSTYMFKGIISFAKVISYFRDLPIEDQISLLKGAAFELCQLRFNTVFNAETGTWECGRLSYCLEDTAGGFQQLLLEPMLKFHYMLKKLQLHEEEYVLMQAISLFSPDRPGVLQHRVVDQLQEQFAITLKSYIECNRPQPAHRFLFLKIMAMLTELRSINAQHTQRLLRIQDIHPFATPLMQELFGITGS
A number is an active result; n = inactive; x = not tested or not shown.

SMILES	APP 5'UTR act	AHR act	NF-kB neuron act	PERK inh	STAT1 activator	Mdm2 ligase inh	AHR act cf	PXR act counter
CCn1cnc2c(Nc3cccc(Cl)c3)nc(C#N)nc21	x	n	x	x	x	x	x	x
O=C(Cc1ccccc1)Nc1ccc(Cl)cn1	x	n	x	x	x	x	x	x
O=C(c1ccccn1)N1N=C2/C(=C/c3ccccc3)CCCC2C1c1ccccc1 (stereo unspecified)	n	112	n	n	n	n	108	65
Cc1ccc(C(=O)Oc2ccc(-c3nccc(-c4ccccn4)n3)cc2)cc1	n	n	n	n	n	n	x	x
Nc1n[nH]c(C2CC2)c1N=Nc1ccc(Cl)cc1	x	80.7	x	n	x	n	100.5	n
Cn1c(SCC(=O)N/N=C/C=C/c2ccccc2[N+](=O)[O-])nc2ccccc21	n	117.3	n	n	n	n	55.6	74.9
Cc1nc(Cl)sc1C(=O)Nc1ccc(C(F)(F)F)cc1	x	98.6	x	x	x	x	106.3	x
COc1cc(C(=O)NCC(=O)N/N=C/c2cccnc2)cc(OC)c1OC	x	n	x	x	x	x	x	x
Cc1cc(C)cc(Nc2nc3c([nH]2)c(=O)n(C)c(=O)n3C)c1	n	94.9	n	n	n	n	n	26.6
COc1ccccc1N1CCN(C(=O)NCc2cccc(C(F)(F)F)c2)CC1	x	n	x	x	x	x	x	x
Cc1cc(N2CCCCC2)nc(-c2ccc(Br)cc2)n1	n	80.1	n	n	n	n	108.8	n
O=C1NCCC/C1=N\Nc1ccc(Br)cc1	x	119.3	x	n	x	n	124.5	20.6
Cn1cc(SCC(=O)NC2CCCCC2)c2ccccc21	x	88.2	x	x	x	x	n	108.3
COC(=O)c1sccc1NC(=S)N1CC(C)CC(C)C1 (stereo unspecified)	x	n	n	n	n	n	x	x
COC(=O)c1ccccc1NC(=O)C(C)Oc1ccccc1 (stereo unspecified)	n	n	n	n	n	n	x	x
NC(=O)c1cc2ccccc2o/c1=N\NC(=O)c1ccncc1	n	126.8	n	n	n	n	137.0	15.5
c1ccc(-c2nnc3n2N=C(c2ccc4c(c2)OCO4)CS3)nc1	n	93.8	n	n	n	n	n	12.9
O=C1NCCN/C1=C\C(=O)c1ccc(F)cc1	x	n	x	n	x	n	x	x
O=C(N/N=C1\CCCc2ccccc21)c1ccc([N+](=O)[O-])cc1	n	n	n	n	n	x	x	x
O=C(N/N=C/c1cc2c(cc1Cl)OCO2)c1ccncc1	n	87	n	n	n	n	63	n
Cc1c(/C=N/NC(=O)COc2ccccc2[N+](=O)[O-])c2ccccc2n1C	n	81	n	n	n	n	95	101
O=C(N/N=C/c1ccc2c(c1)OCO2)c1ccc2c(c1)OCCO2	n	n	n	n	n	n	x	x
CCNC(=S)N=Nc1c(O)[nH]c2ccc(C(C)C)cc12	n	123.2	n	n	n	n	72.2	80.3
CC1CC(C)CN(S(=O)(=O)c2ccc(C(=O)Nc3nnc(C4CC4)o3)cc2)C1 (stereo unspecified)	x	n	x	x	x	x	x	x
Cn1c(CNc2ccc(Cl)cc2)nnc1SCc1ccccc1	n	101	n	n	n	n	n	141
SMILES	APP 5'UTR act	AHR act	NF-kB neuron act	PERK inh	STAT1 activator	Mdm2 ligase inh	AHR act cf	PXR act counter
Clc1nnc(N/N=C/c2ccccc2)c2ccccc12	n	81.9	n	n	n	n	109.9	22.8
O=C(/C=C/c1cccs1)Nc1ccncc1	n	n	n	n	n	n	x	x
O=C(N/N=C/c1ccc2c(c1)OCO2)c1ccc(Br)o1	n	175	3.5	n	142	n	120	22
O=c1/c(=C/c2ccco2)sc2n1CN(c1ccccc1)CN=2	n	n	n	n	n	n	x	x
COc1cccc(N(CC(=O)NCCSCc2ccc(Cl)cc2)S(C)(=O)=O)c1	x	n	x	x	x	x	x	x
CC(C)CC1(C)NC(=O)N(CC(=O)Nc2ccccc2Br)C1=O (stereo unspecified)	x	n	x	x	x	x	x	x
Cc1nc2c(=O)[nH]c(=S)n(C)c2nc1C	n	81.4	n	n	n	n	56.3	n
CC(C)(C=O)C1=CC(=O)c2ccccc2C1=O	n	83	n	n	n	n	112	26
CCCOc1ccc(-c2c(C(=O)N/N=C/c3cccs3)nnn2-c2nonc2N)cc1	x	n	x	x	x	x	x	x
COc1ccc(Br)cc1CN(C)C(=O)c1ccccc1OCc1c(C)noc1C	x	n	x	x	x	x	x	x
CC(=O)c1ccc(NC(=S)Nc2cccc3ccccc23)cc1	x	99.0	x	x	x	x	n	85.8
CCOc1ccc(NC(=O)CN(C)C(=O)C(C)N2C(=O)c3ccccc3C2=O)cc1OCC (stereo unspecified)	x	n	x	x	x	x	x	x
CCOc1cccc(C(=O)NC(=S)Nc2ccc3c(c2)OCCO3)c1	n	n	n	n	n	n	x	x
c1ccc(-c2nnc3sc(-c4csc5c4CCCC5)nn23)cc1	n	96.7	n	n	n	n	136.0	37.7
Brc1cccc(OCCSc2ncccn2)c1	n	n	n	n	n	n	x	x
COc1ccccc1C(=O)Nc1ccc(S(=O)(=O)N2CCCCC2)cc1	x	n	x	x	x	x	x	x
O=C(O)Cn1c(O)c(C2=c3ccccc3=NC2=O)sc1=O	x	n	x	x	x	x	x	x
COc1cc(NC(=O)COC(C)=O)c(C)cc1[N+](=O)[O-]	n	n	n	n	n	n	x	x
CCCCn1c(N)c(N(CC(C)C)C(=O)c2oc3c(Cl)cccc3c2C)c(=O)[nH]c1=O	x	n	x	x	x	x	x	x
COC(=O)CSc1nc2cc(C)cc(C)c2cc1C#N	n	n	n	n	n	n	x	x
CSCCC(NC(C)=O)C(=O)Oc1ccc2c3c(c(=O)oc2c1)CCCC3 (stereo unspecified)	n	x	n	n	n	n	x	x
CCCCc1nc2cc(C(=O)N3CCN(c4nc(C)cnc4C)CC3)ccc2o1	x	n	x	x	x	x	x	x
Cc1ccc(NC(=O)c2ccc(Cl)c(NC(=O)c3cccs3)c2)cc1	x	131	x	x	x	x	73	41
O=C(NCC1COc2ccccc2O1)c1ccc(NC(=O)c2ccco2)cc1 (stereo unspecified)	n	n	n	n	n	n	x	x
Cc1cccc(NC(=S)N/N=C/c2cccc([N+](=O)[O-])c2)c1	n	134	n	n	n	n	145	41
Cc1cccc(NC(=S)N/N=C/c2ccc3c(c2)OCO3)c1	n	94	n	n	n	n	71	87
CCCC(=Nc1ccccc1OC)C1=C(O)CC(c2ccccc2)CC1=O (stereo unspecified)	n	n	n	n	n	n	x	x
CN1CCN(CC(=O)Nc2nc(-c3ccccc3)cs2)CC1	n	n	n	n	n	n	x	x
O=C(N/N=C\c1cc2c(cc1Cl)OCO2)c1cccnc1	x	80	x	x	x	x	79	13
